Experiment [1] concerns Enterococcus faecalis. Kind of experiment: Antimicrobial activity against Enterococcus faecalis ATCC 29212 after 24 to 48 hrs by two-fold broth microdilution method. The class given is functional. (Dilution methods test growth across graded concentrations, often in twofold steps.)
Experiment [2] relates to Staphylococcus aureus. Description: Antimicrobial activity against Staphylococcus aureus ATCC 29213 after 18 hrs by modified broth microdilution method. The class given is functional. The method in brief: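 PGI90, the concentration giving 90% growth inhibition, fitted with an exponential growth curve from at least seven concentrations of the MIC assay. Inhibition % = [(Ac − Ap)/Ac] × 100 from A620 of drug-free control versus drug-treated culture. Checked by a modified broth microdilution (Phase 2).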

Experiment [3] relates to Serratia marcescens. Description: Antimicrobial activity against Serratia marcescens ATCC 14576 at 128 uM after 24 to 48 hrs by two-fold broth microdilution method. The experiment is classed as functional, organism-based. The method in brief:
(§1)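 Antibacterial microdilution in CAMH, inoculum 0.5 McFarland diluted in saline/CAMH, 35 °C for 18 h, with further reads at 24 and 48 h. Activity is scored at the maximum tested concentration, 128 µM. Triplicate.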

The test system of a further experiment is Klebsiella pneumoniae. Kind of experiment: Antimicrobial activity against Klebsiella pneumoniae ATCC 700603 at 128 uM after 24 to 48 hrs by two-fold broth microdilution method. The class given is functional, organism-based. The method in brief: as §1
The subject of experiment [4] is Enterobacter cloacae. Kind of experiment: Antimicrobial activity against Enterobacter cloacae ATCC 23355 after 24 to 48 hrs by two-fold broth microdilution method. The class given is functional.
Experiment [5] has as its system Candida albicans. Description: Antimicrobial activity against Candida albicans ATCC 537Y at 64 uM after 48 hrs by two-fold broth microdilution method. The class given is functional, organism-based. The method in brief:
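Single top concentration of the antifungal microdilution: RPMI 1640, inoculum 0.5 McFarland diluted in saline/RPMI, 35 °C for 48 h. Activity is judged at the highest tested level, 64 µM. Run in triplicate.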

Experiment [6] deals with Staphylococcus aureus. Kind of experiment: Antimicrobial activity against Staphylococcus aureus ATCC 29213 after 24 to 48 hrs by two-fold broth microdilution method. The experiment is classed as functional.
Experiment [7] deals with Escherichia coli. Description: Antimicrobial activity against Escherichia coli ATCC 25922 after 24 to 48 hrs by two-fold broth microdilution method. The class given is functional.
In experiment [8] the test system is Escherichia coli. Description: Antimicrobial activity against Escherichia coli ATCC 25922 at 128 uM after 24 to 48 hrs by two-fold broth microdilution method. The experiment is classed as functional, organism-based. The method in brief:
as §1

The test system of experiment [9] is Enterobacter cloacae. Description: Antimicrobial activity against Enterobacter cloacae ATCC 23355 at 128 uM after 24 to 48 hrs by two-fold broth microdilution method. The class given is functional, organism-based. The gist of the method: as §1
Experiment [10] has as its system Enterococcus faecalis. Kind of experiment: Antimicrobial activity against Enterococcus faecalis ATCC 29212 at 128 uM after 24 to 48 hrs by two-fold broth microdilution method. The experiment is classed as functional, organism-based. The method in brief:
as §1

The subject of experiment [11] is Serratia marcescens. Kind of experiment: Antimicrobial activity against Serratia marcescens ATCC 14576 after 24 to 48 hrs by two-fold broth microdilution method. The experiment is classed as functional.
For experiment [12], the system named is Staphylococcus aureus. Kind of experiment: Antimicrobial activity against multidrug-resistant Staphylococcus aureus VISA3 […] by two-fold broth microdilution method. The experiment is classed as functional.
For experiment [13], the system named is Candida albicans. Kind of experiment: Antimicrobial activity against Candida albicans ATCC 537Y after 48 hrs by two-fold broth microdilution method. The class given is functional. The gist of the method: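 Two-fold serial dilutions in RPMI 1640 per CLSI M27-A2. Stocks in DMSO/RPMI 1:20 v/v. Test range 1.0–64 µM. Inoculum set to 0.5 McFarland, then diluted in saline and RPMI 1640. Plates held at 35 °C for 48 h. MIC is the lowest concentration giving prominent growth reduction. Run in triplicate.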

Converted amounts (≈) assume the structure as drawn. The source made the active and inactive calls. The rule behind the calls is not given here. A value given as a limit tells only on which side of the number the result lay.

Usually MIC stands for the least concentration at which growth counts as inhibited. A higher MIC goes with a less susceptible organism. Usually MIC90 stands for an inhibitory concentration at the 90% level, which refers to growth in some studies and to a panel of isolates in others. The low end stands for higher susceptibility, the high end for lower susceptibility. For the compound `Nc1ccc(C(=O)N/N=C/c2ccc([N+](=O)[O-])o2)cc1`, the MIC was 4 µM (≈ 1.1 µg/mL) in the experiment with Enterococcus faecalis [1], 4 µM (≈ 1.1 µg/mL) with Enterobacter cloacae [4], 2 µM (≈ 0.548 µg/mL) against Staphylococcus aureus [6] and 8 µM (≈ 2.19 µg/mL) with Escherichia coli [7]. The MIC90 in the experiment on Enterococcus faecalis [1] turned out to be 5.63 µM (≈ 1.54 µg/mL); with Enterobacter cloacae [4] it was 6.8 µM (≈ 1.86 µg/mL); in the experiment with Staphylococcus aureus [6], 4.77 µM (≈ 1.31 µg/mL); against Escherichia coli [7], 15.9 µM (≈ 4.36 µg/mL). The “log(1/MIC>90)” value in the experiment with Staphylococcus aureus [2] is 5.32. The result in the experiment with Serratia marcescens [3], in the experiment on Klebsiella pneumoniae and in the experiment on Candida albicans [5] was inactive.

Consider `O=C(N/N=C/c1ccc([N+](=O)[O-])o1)c1ccc(Br)cc1`, for which the result in the experiment with Escherichia coli [8], in the experiment with Serratia marcescens [3], with Klebsiella pneumoniae, with Enterobacter cloacae [9], in the experiment with Candida albicans [5] and in the experiment with Enterococcus faecalis [10] was inactive. Besides, the “log(1/MIC>90)” value with Staphylococcus aureus [2] was 5.35. Moreover, in the experiment on Staphylococcus aureus [6], inhibition of growth (MIC) required 2 µM (≈ 0.676 µg/mL). Moreover, in the experiment with Staphylococcus aureus [6], the MIC90 was found to be 4.5 µM (≈ 1.52 µg/mL).

With `O=C1CN(/N=C/c2ccc([N+](=O)[O-])o2)C(=O)N1` [NITROFURANTOIN], the MIC against Enterococcus faecalis [1] amounted to 16 µM (≈ 3.81 µg/mL); against Enterobacter cloacae [4], 8 µM (≈ 1.91 µg/mL); against Staphylococcus aureus [6] it was 16 µM (≈ 3.81 µg/mL). Also, the result with Serratia marcescens [3] and in the experiment with Klebsiella pneumoniae was inactive.

For `O=C(N[C@H](CO)[C@H](O)c1ccc([N+](=O)[O-])cc1)C(Cl)Cl` [CHLORAMPHENICOL], the MIC with Enterococcus faecalis [1] was determined as 8 µM (≈ 2.59 µg/mL); with Serratia marcescens [11], 8 µM (≈ 2.59 µg/mL); with Enterobacter cloacae [4], 4 µM (≈ 1.29 µg/mL); in the experiment with Staphylococcus aureus [6] it was 4 µM (≈ 1.29 µg/mL); in the experiment on Escherichia coli [7], 4 µM (≈ 1.29 µg/mL). The outcome with Klebsiella pneumoniae was inactive.

Turning to `CN(C)c1ccc(C(=O)N/N=C/c2ccc([N+](=O)[O-])o2)cc1`, the “log(1/MIC>90)” value in the experiment on Staphylococcus aureus [2] was found to be 5.11. Moreover, the result with Serratia marcescens [3], in the experiment on Klebsiella pneumoniae, with Enterobacter cloacae [9], with Candida albicans [5] and in the experiment on Enterococcus faecalis [10] was inactive. Besides, the values for the MIC with Staphylococcus aureus [6] and against Escherichia coli [7] were 4 µM (≈ 1.21 µg/mL) and 32 µM (≈ 9.67 µg/mL), respectively. In addition, the values for the MIC90 in the experiment on Staphylococcus aureus [6] and in the experiment on Escherichia coli [7] were 7.7 µM (≈ 2.33 µg/mL) and 55 µM (≈ 16.6 µg/mL), respectively.

With `CC1(C)S[C@@H]2[C@H](NC(=O)[C@H](N)c3ccccc3)C(=O)N2[C@H]1C(=O)O` [AMPICILLIN], the MIC against Enterococcus faecalis [1] was less than 20 µM; in the experiment on Enterobacter cloacae [4], 8 µM (≈ 2.8 µg/mL); with Staphylococcus aureus [6], less than 20 µM; with Escherichia coli [7], less than 20 µM. In addition, the result in the experiment on Serratia marcescens [3] and in the experiment on Klebsiella pneumoniae was inactive.

In the case of `CC(=O)N1N=C(c2ccc(C#N)cc2)OC1c1ccc([N+](=O)[O-])o1` (stereo not given), the MIC with Enterococcus faecalis [1] was determined as 64 µM (≈ 20.9 µg/mL); with Serratia marcescens [11], 64 µM (≈ 20.9 µg/mL); in the experiment with Staphylococcus aureus [12], 4 µM (≈ 1.31 µg/mL); against Staphylococcus aureus [6], 2 µM (≈ 0.653 µg/mL); against Escherichia coli [7], 32 µM (≈ 10.4 µg/mL); against Candida albicans [13], 32 µM (≈ 10.4 µg/mL). Also, the MIC90 with Enterococcus faecalis [1] came to 75.2 µM (≈ 24.5 µg/mL); against Serratia marcescens [11], 96.3 µM (≈ 31.4 µg/mL); against Staphylococcus aureus [6], 3.89 µM (≈ 1.27 µg/mL); in the experiment with Escherichia coli [7], 43.1 µM (≈ 14.1 µg/mL); in the experiment with Candida albicans [13], 47.6 µM (≈ 15.5 µg/mL). The “log(1/MIC>90)” value with Staphylococcus aureus [2] was 5.41. Further, the result with Klebsiella pneumoniae and in the experiment with Enterobacter cloacae [9] was inactive.

On to `O=C(N/N=C/c1ccc([N+](=O)[O-])o1)c1ccc(O)cc1` [NIFUROXAZIDE], for which the MIC was 8 µM (≈ 2.2 µg/mL) in the experiment on Enterococcus faecalis [1]; 8 µM (≈ 2.2 µg/mL) against Staphylococcus aureus [12]; 32 µM (≈ 8.81 µg/mL) with Enterobacter cloacae [4]; 4 µM (≈ 1.1 µg/mL) against Staphylococcus aureus [6]; 32 µM (≈ 8.81 µg/mL) in the experiment on Escherichia coli [7]. In addition, the MIC90 in the experiment with Enterococcus faecalis [1] was 10.6 µM (≈ 2.93 µg/mL); with Enterobacter cloacae [4], 31.2 µM (≈ 8.59 µg/mL); against Staphylococcus aureus [6] it was 8.87 µM (≈ 2.44 µg/mL); with Escherichia coli [7] it was 42 µM (≈ 11.6 µg/mL). Further, the “log(1/MIC>90)” value in the experiment on Staphylococcus aureus [2] is 5.05. Further, the outcome in the experiment on Serratia marcescens [3], in the experiment on Klebsiella pneumoniae and with Candida albicans [5] was inactive.

Source of the values: ChEMBL document CHEMBL3259528, “Exploring 5-nitrofuran derivatives against nosocomial pathogens: synthesis, antimicrobial activity and chemometric analysis” (2014).
